Measured values as given in ChEMBL document CHEMBL1955770, “Inhibition of S/G2 phase CDK4 reduces mitotic fidelity” (J Biol Chem, 2006).
Values belong to the molecule of their own block, whether it stands above or below them. The source made the active and inactive calls. The calls are words filed in the database; no cut-off is given here.

How the values were obtained:
HeLa [1] = assay: Cell cycle arrest in human HeLa cells assessed as accumulation at G1 phase at 2 uM treated 2 hr and measured 10 hr post double thymidine-synchrony release using propidium iodide staining by FACS analysis (reference value: 68 %); format: functional
HeLa [2] = assay: Cell cycle arrest at G2 phase in human HeLa cells assessed as delay in phosphotyrosine 15 CDK2 accumulation at 2 uM treated at early S phase measured after 6-14 hr post thymidine-synchrony release by immunoblot method; format: functional, cell-based
Outline: (§1)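 HeLa cells synchronized by double thymidine block and released, treated with 2 μM inhibitor in early S phase, or left untreated. Harvested at set times after release, lysed in NETN with phosphatase and protease inhibitors, run on SDS-PAGE and immunoblotted for cyclin B1 and phosphotyrosine 15 CDK1/2, with cyclin D3 as loading control. Detection by HRP secondary and ECL.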

HeLa [3] = assay: Cell cycle arrest in human HeLa cells assessed as time delay in progression through mitosis at 2 uM treated 2 hr post double thymidine-synchrony release using propidium iodide staining by FACS analysis; format: functional
Outline: (§2)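 Cells harvested at set times post-release, fixed in 70% ethanol, stained with 5 μg/ml propidium iodide plus 0.5 mg/ml RNase A, and analysed by flow cytometry. Cell-cycle phase fractions calculated by ModFit.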

[4] = biological target: Mitogen-activated protein kinase 3 (Homo sapiens, UniProt P27361); assay: Inhibition of ERK1 using fluorescent substrate by IMAP assay
Outline: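 Run in-house using IMAP: phosphorylated fluorescent peptide substrate binds preferentially to immobilized metal beads, which quantifies kinase activity. ATP at 3× the Km of each enzyme.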

A2058 [5] = assay: Cell cycle arrest in human A2058 cells assessed as accumulation at G2/M phase at 2 uM treated 1 hr and measured 12 hr post double hydroxyurea-synchrony release using propidium iodide staining by FACS analysis (reference value: 39 %); format: functional
[6] = Cell cycle arrest in Rb-competent human SK-MEL-13 cells assessed as accumulation at sub-diploid phase at 2 uM after 24 hrs by FACS analysis; format: functional
Outline: (§3)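 Ethanol-fixed cells stained with propidium iodide/RNase A, DNA content read by FACS, phase and sub-diploid fractions calculated with ModFit.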

HeLa [7] = assay: Cell cycle arrest in synchronized human HeLa cells assessed as large multinuclear cell formation at 2 uM by time-lapse microscopy; format: functional, cell-based
HeLa [8] = assay: Cell cycle arrest in human HeLa cells assessed as accumulation at S phase at 2 uM treated 4 hr and measured 8 hr post double thymidine-synchrony release using propidium iodide staining by FACS analysis (reference value: 8 %); format: functional; outline: as §2
NCI-H460 = assay: Toxicity in human H460a cells at IC50 after 3 days by MTT assay; format: cell-based; conditions: nci-h460, 72 h
HeLa [9] = assay: Cell cycle arrest at G2 phase in human HeLa cells assessed as time taken to reach peak mitosis at 2 uM treated at early S phase post thymidine-synchrony release by immunoblot method (reference value: 9-10 hrs); format: functional
HeLa [10] = assay: Cell cycle arrest in human HeLa cells transfected with cyclin D3 siRNA assessed as delay in progression into mitosis at 2 uM measured after 8 to 20 hr post hydroxyurea-synchrony release by time-lapse microscopy; format: functional, cell-based
Outline: (§4)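 HeLa cells transfected with 20 nM cyclin D3 siRNA number 1 or scrambled siRNA, then synchronized by overnight 2 mM hydroxyurea block and released. Treated with CDK4 inhibitor, siRNA, or both; entry into mitosis followed by time-lapse microscopy.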

HeLa [11] = assay: Cell cycle arrest in human HeLa cells assessed as accumulation at G1 phase at 2 uM treated 2 hr and measured 8 hr post double thymidine-synchrony release using propidium iodide staining by FACS analysis (reference value: 6 %); format: functional
HeLa [12] = assay: Cell cycle arrest in human HeLa cells assessed as time delay in progression through G2/M phase at 4 uM treated within 4 hr post double thymidine-synchrony release using propidium iodide staining by FACS analysis; format: functional; outline: as §2
[13] = Cell cycle arrest in human SK-MEL-13 cells assessed as effect on G2/M phase progression at 2 uM treated 6 hr post double hydroxyurea-synchrony release using propidium iodide staining by FACS analysis; format: functional, cell-based
[14] = Cell cycle arrest in human SK-MEL-13 cells assessed as accumulation at S phase at 2 uM treated 1 hr and measured 10 hr post double hydroxyurea-synchrony release using propidium iodide staining by FACS analysis (reference value: 16 %); format: functional, cell-based
Outline: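 SK-Mel-13 cells synchronized with 2 mM hydroxyurea, then treated with 2 μM CDK4 inhibitor or left untreated 1 h after release. Harvested at indicated times post-release, ethanol-fixed, propidium iodide/RNase stained, and DNA content read by FACS. Proportions of G1, S and G2/M cells derived with ModFit.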

HeLa [15] = assay: Decrease in survivin mRNA expression in human HeLa cells at 2 uM measured 8 to 14 hr post thymidine-synchrony release by RT-PCR analysis; format: functional, cell-based
Outline: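 Survivin mRNA measured by real-time Taqman RT-PCR on TRIzol-extracted RNA from synchronized, treated HeLa samples, with β-actin as reference. Reaction used 600 nM each primer and 200 nM probe. Cycling: 50 °C for 2 min, 95 °C for 10 min, then 40 cycles of 95 °C for 15 s and 60 °C for 1 min. Values are the average of triplicate determinations.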

HeLa [16] = assay: Cell cycle arrest in human HeLa cells transfected with cyclin D3 siRNA at 2 uM measured after 8 to 20 hr post hydroxyurea-synchrony release by time-lapse microscopy; format: functional, cell-based; outline: as §4
HeLa [17] = assay: Induction of abberent mitosis in human HeLa cells expressing GFP-H2B assessed as micronuclei formation during interphase at 2 uM treated 1 hr and measured 24 hr post thymidine-synchrony release by time-lapse microscopy (reference value: 10%); format: functional
A2058 [18] = assay: Cell cycle arrest in human A2058 cells assessed as accumulation at G1 phase at 2 uM treated 1 hr and measured 8 hr post double hydroxyurea-synchrony release using propidium iodide staining by FACS analysis; format: functional
HeLa [19] = assay: Cell cycle arrest in synchronized human HeLa cells assessed as re-joining to form single binuclear cells at 2 uM by time-lapse microscopy; format: functional, cell-based
HeLa [20] = assay: Cell cycle arrest at G2 phase in human HeLa cells assessed as delay in entry into mitosis at 2 uM treated 1 hr after double thymidine-synchrony release by MPM-2-based FACS analysis (reference value: 8 hrs); format: functional
HeLa [21] = assay: Cell cycle arrest in human HeLa cells assessed as accumulation at G2/M phase at 2 uM treated 4 hr and measured 10 hr post double thymidine-synchrony release using propidium iodide staining by FACS analysis (reference value: 31 %); format: functional; outline: as §2
RKO = assay: Toxicity in human RKO cells at 8 uM by MTT assay; format: cell-based
HeLa [22] = assay: Cell cycle arrest in Rb-deficient human HeLa cells assessed as accumulation at G1 phase at 2 uM after 24 hrs by FACS analysis; format: functional; outline: as §3
MDA-MB-453 = assay: Toxicity in human MDA-MB-453 cells at IC50 after 3 days by MTT assay; format: cell-based; conditions: mda-mb-453, 72 h
HeLa [23] = assay: Cell cycle arrest at G2 phase in human HeLa cells assessed as effect on CCNB1 accumulation at 2 uM treated at early S phase measured after 6-14 hr post thymidine-synchrony release by immunoblot method; format: functional, cell-based; outline: as §1
HeLa [24] = assay: Induction of abberent mitosis in human HeLa cells expressing GFP-H2B assessed as low survivin staining cells at 2 uM by immunofluorescence method (reference value: 9%); format: functional

Mitogen-activated protein kinase 3, sequence (P27361 whole entry): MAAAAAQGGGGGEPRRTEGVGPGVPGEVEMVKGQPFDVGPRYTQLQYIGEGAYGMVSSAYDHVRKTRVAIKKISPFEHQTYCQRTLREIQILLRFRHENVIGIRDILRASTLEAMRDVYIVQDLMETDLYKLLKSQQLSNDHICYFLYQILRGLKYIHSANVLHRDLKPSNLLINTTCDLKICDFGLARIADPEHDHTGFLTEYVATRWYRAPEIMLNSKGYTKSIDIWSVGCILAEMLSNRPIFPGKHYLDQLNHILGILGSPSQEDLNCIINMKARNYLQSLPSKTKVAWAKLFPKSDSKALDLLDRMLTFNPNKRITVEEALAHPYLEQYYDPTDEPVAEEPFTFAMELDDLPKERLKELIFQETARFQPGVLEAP

IC50 [4]: > 100 µM
Compound: COc1cccc(C(=O)c2sc(Nc3ccc(N4CCN(C(C)C)CC4)cc3)nc2N)c1
Activity (HeLa [1]): 4%
Activity (HeLa [2]): Active
Time (HeLa [3]): 4 h
Activity (A2058 [5]): 60%
Activity [6]: 9%
Activity (HeLa [7]): Active
Activity (HeLa [8]): 4%
Activity (NCI-H460): Toxic
Time (HeLa [9]): 12 h
Activity (HeLa [10]): Active
Activity (HeLa [11]): 7%
Time (HeLa [12]): >4 h
Activity [13]: inactive
Activity [14]: 14%
Activity (HeLa [15]): Active
Activity (HeLa [16]): Active
Activity (HeLa [17]): 30%
Activity (A2058 [18]): 8%
Activity (HeLa [19]): Active
Time (HeLa [20]): 12 h
Activity (HeLa [21]): 88%
Activity (RKO): Toxic
Activity (HeLa [22]): 49%
Activity (MDA-MB-453): Toxic
Activity (HeLa [23]): inactive
Activity (HeLa [24]): 18%

IC50 [4]: > 100 µM
Compound: CN1CCN(c2ccc(Nc3nc(N)c(C(=O)c4ccc5c(c4)OCCO5)s3)cc2)CC1
Activity (HeLa [1]): 4%
Activity (HeLa [2]): Active
Time (HeLa [3]): 4 h
Activity (A2058 [5]): 60%
Activity [6]: 9%
Activity (HeLa [7]): Active
Activity (HeLa [8]): 4%
Activity (NCI-H460): Toxic
Time (HeLa [9]): 12 h
Activity (HeLa [10]): Active
Activity (HeLa [11]): 7%
Time (HeLa [12]): >4 h
Activity [13]: inactive
Activity [14]: 14%
Activity (HeLa [15]): Active
Activity (HeLa [16]): Active
Activity (HeLa [17]): 30%
Activity (A2058 [18]): 8%
Activity (HeLa [19]): Active
Time (HeLa [20]): 12 h
Activity (HeLa [21]): 88%
Activity (RKO): Toxic
Activity (HeLa [22]): 49%
Activity (MDA-MB-453): Toxic
Activity (HeLa [23]): inactive
Activity (HeLa [24]): 18%
